Screening results (PubChem BioAssay)
697 NFkB inh: inhibitors of the PMA/ionomycin-induced NF-kB reporter in 697 B cells; 697 B-cell NF-kB luciferase reporter, 16 h; inhibition, % at 4 µM; 330,000 tested, 0.33% active; in the data active = inhibition above about 35%
hiPSC survival: hiPSC single-cell survival enhancement; ATPlite luminescence; 100% = ROCK inhibitor wells, 0% = DMSO; survival enhancement, % at 20 µM; 360,000 tested, 0.044% active; in the data active = survival enhancement above about 18%;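 note: cells exposed to compounds for 16 hours before the ATP read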
H9c2 TAG inh: inhibitors of triacylglycerol accumulation; H9c2 cells, Nile Red lipid (TAG) fluorescence; cells loaded with 200 µM oleic acid; inhibition, % at 12.5 µM; 230,000 tested, 0.66% active; AID 651582;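 active = pattern-corrected inhibition of lipid staining of at least 50% with the nuclear-stain viability signal not falling by more than 50%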;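 note: 0% = DMSO wells and 100% = triacsin C control wells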
Hep lipid drop: hepatic lipid droplet formation modulation | AML12 mouse hepatocytes, oleate lipid droplets, BODIPY imaging | inhibition, % at 6.5 µM | 240,000 tested, 0.4% active | AID 1656;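 active = lipid droplet intensity inhibited by at least 50%, with more than 500 cells counted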
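Assay system: AML12 mouse liver cells | Compound: 6.5 µM single-point dosing | Schedule: Overnight exposure | Technique: Fluorescence imaging, 20x objective, two fields per well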
Jurkat NFkB inh: inhibitors of the PMA/ionomycin-induced NF-kB reporter in Jurkat cells | PMA/ionomycin-induced NF-kB luciferase reporter, luminescence | inhibition, % at 4 µM | 330,000 tested, 0.53% active; in the data active = inhibition above about 50%
Gli-Sufu block: antagonists of Gli-Sufu signaling; Sufu-KO-LIGHT fibroblasts, Gli luciferase reporter luminescence; inhibition, % at 5 µM; 340,000 tested, 0.74% active; AID 588413;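 active = inhibition above about 55%, limit read from the data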;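 note: 0% = DMSO-treated cells and 100% = wells with medium but no cells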
Gli antag conf: Gli-SUFU antagonism confirmation, single concentration | inhibition, % at 5 µM | 2,500 tested, 40% active | shares compounds with Gli-Sufu block | Sufu-KO-LIGHT cells, Gli luciferase reporter, luminescence;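 active = mean inhibition at 5 µM reaching about 45%, limit read from the data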;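 note: plate controls were DMSO-treated cells for no effect and wells lacking cells for full effect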
SufuKO cytotox: cytotoxic in Gli-SUFU antagonist counter-screen; shares compounds with Gli-Sufu block; Sufu-KO-LIGHT cells cytotoxicity, ATP luminescence; cytotoxicity, % at 5 µM; 2,500 tested, 32% active;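 active = mean cytotoxicity at 5 µM above about 25%, limit read from the data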;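 note: cells exposed to compound overnight for roughly 16 to 18 hours; plate controls were DMSO wells with cells for no effect and medium without cells for full effect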
Wnt3a cs: counter-screen for Gli-SUFU antagonists: Wnt3a reporter inhibition; shares compounds with Gli-Sufu block; Wnt-LIGHT cells, Wnt3a-driven luciferase reporter, luminescence; inhibition, % at 6.25 µM; 2,500 tested, 20% active; AID 651995;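 active = mean inhibition above about 25%, limit read from the data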
* marks the source's active call; other numbers are inactive results; x = not tested or not shown. An excerpt weighted towards active compounds, which were near 1.8% of everything screened.

SMILES	697 NFkB inh	hiPSC survival	H9c2 TAG inh	Hep lipid drop	Jurkat NFkB inh	Gli-Sufu block	Gli antag conf	SufuKO cytotox	Wnt3a cs
COc1ccc(-n2cc(-c3ccc(Cl)cc3)[nH]c2=S)cc1	-115	-1	24	-2	-89	-46	x	x	x
O=[N+]([O-])c1ccc2ncnc(N3CCN(Cc4ccc5c(c4)OCO5)CC3)c2c1	-39	1	-8	-34	41	68*	36	26*	-16
Cc1cc(NC(=O)CSc2ccccc2)no1	9	-2	3	-6	-22	-39	x	x	x
CC(C)NCc1nnc(-c2ccccc2Cl)o1	-2	0	-3	10	5	-15	x	x	x
O=C(NC1CCN(C(=O)C2CCCCC2)CC1)c1ccccc1	7	0	-1	9	-1	49	x	x	x
Cc1ccc(Cl)c2c1NC(=O)C2=O	5	-3	-26	x	-2	-1	x	x	x
Cc1ccc(N(CC(=O)NCc2ccc(F)cc2)S(=O)(=O)c2c(C)n[nH]c2C)cc1	-47	0	x	-4	-5	73*	14	7	-49
Cc1ccc2c(C)c(C(=O)N(C)Cc3nccn3C)oc2c1C	9	0	-30	-2	8	-3	x	x	x
NC(=O)CC(NC(=O)c1cccc(Br)c1)c1ccc(N2CCN(c3ccccn3)CC2)c([N+](=O)[O-])c1 (stereo not drawn)	17	1	-9	1	14	30	x	x	x
CNC(=S)/N=C/NOCc1ccc(Cl)cc1Cl	-27	2	-11	x	4	52	30	-9	-9
[O-][n+]1onc2c1CCC(=N/O)/C2=N\Nc1ccccc1	0	x	x	2	2	x	x	x	x
O=C(CCNC(=O)c1ccccc1Cl)NCCc1ccc(C(F)(F)F)cc1	4	0	x	-9	3	-7	x	x	x
Cc1ccc(C(=O)N/C(=C\c2ccco2)C(=O)NCCN2CCOCC2)cc1	6	-1	x	6	1	20	x	x	x
COC(=O)c1ccc2nc(C3CCCCC3)c(Cc3ccccc3)n2c1	x	2	x	x	x	x	x	x	x
Cc1ccc(S(=O)(=O)Nc2ccccc2C(=O)Nc2nc(-c3ccc(F)cc3)cs2)cc1	-25	2	x	-62	8	77*	79*	35*	78*
O=C(NCc1ccc(Cl)cc1Cl)C1CCN(S(=O)(=O)c2ccc3c(c2)OCCCO3)CC1	9	0	x	-28	-2	63*	-1	-6	-47
CCOC(=O)C1(CCOc2ccccc2)CCN(Cc2cccc3c2OCO3)CC1	-6	0	-11	-16	-4	43	x	x	x
O=C(Nc1ccc(Oc2cccc3ccccc23)cc1)c1ccco1	-48	-2	9	x	-17	97*	-3	23	-7
CC(C)NCC(O)COC1CCC(C(C)(C)C)CC1 (stereo not drawn)	10	1	0	13	-16	70*	15	6	-27
COc1cccc(NC(=S)/C(=C(\[O-])c2cc(C)n(-c3ccccc3F)c2C)[n+]2ccc(N(C)C)cc2)c1	-16	-4	-9	-18	-11	60*	57*	33*	18
CN(C)c1ccccc1C(=O)N1CCCC(C(=O)c2ccc3ccccc3c2)C1 (stereo not drawn)	1	1	-14	4	-8	61*	26	7	-20
Cc1oc(-c2ccccc2)cc1C(N)=O	0	2	-7	-10	10	100*	8	9	-20
CC(=O)N1c2ccc(S(=O)(=O)N3CCCC(C(=O)Nc4ccc(C)cc4)C3)cc2CC1C (stereo not drawn)	x	1	-15	x	x	x	x	x	x
NS(=O)(=O)c1cccc(NC(=O)c2cccc(Oc3ccccc3)c2)c1	-1	0	x	1	-2	-4	x	x	x
CCOC(=O)C(NCc1ccccn1)(NC(=O)c1cccnc1)C(F)(F)F (stereo not drawn)	-20	0	6	2	9	96*	12	5	-3
SMILES	697 NFkB inh	hiPSC survival	H9c2 TAG inh	Hep lipid drop	Jurkat NFkB inh	Gli-Sufu block	Gli antag conf	SufuKO cytotox	Wnt3a cs
N/C(=N/O)c1ccccc1N1CCC(Cc2ccccc2)CC1	21	0	x	15	-3	78*	74*	36*	-25
Clc1ccc(CNc2ncnc3[nH]ncc23)cc1Cl	x	-1	5	x	x	-2	x	x	x
COc1cc(/C=N/NS(=O)(=O)c2ccc3ccccc3c2)ccc1OCc1ccc(C(=O)O)cc1	-20	0	3	22	42	-51	x	x	x
COc1cc(C2C3=C(COC3=O)Oc3cc4c(cc32)OCO4)cc(OC)c1OC (stereo not drawn)	x	2	28	x	x	56*	57*	57*	13
O=c1c2[nH]c3ccccc3c2ncn1CCC1=CCCCC1	-33	-1	-28	x	-61	-48	x	x	x
O=C(NCCNC(=O)c1ccccc1)c1ccccc1	-12	0	2	-11	-2	0	x	x	x
Cc1ccc(N=CC2=C(O)CC(c3ccc(Cl)cc3)CC2=O)cc1 (stereo not drawn)	-2	-1	x	-13	13	53	26	10	20
C/C(CC(=O)Nc1ccccn1)=N\NC(=O)C(=O)Nc1ccccc1C	14	8	x	x	9	56*	20	-1	3
O=C(CCCCCNC(=O)N1CCn2c1nc1ccccc12)N[C@@H](Cc1ccccc1)C(=O)O	6	0	x	x	-3	4	x	x	x
COc1ccc(O)c(C(=O)c2cnc3c(c2)c(=O)[nH]c(=O)n3C)c1	16	-1	x	-8	-5	57*	28	7	33*
NNC(=O)c1cccc(COc2ccc(Br)cc2)c1	3	-1	x	13	-47	-153	x	x	x
O=c1nc2ccccc2c(NS(=O)(=O)c2ccccc2)n1-c1ccccc1	-5	2	-20	x	-14	83*	27	15	-15
Fc1ccccc1COc1cccc(/C=N/n2cnnc2)c1	-24	4	x	x	-7	-8	x	x	x
COC(=O)c1sc(N)c(C(=O)OC)c1CSc1nnc(-c2ccccc2Cl)n1C	28	1	x	x	13	3	x	x	x
